According to publication PMC3970846 (Toxicology and applied pharmacology, 2013):
Converted amounts (≈) assume the structure as drawn.

Legend:
human 2B6 = settings: ref Talakad et al., 2009; cited from earlier work
rat 2B1 [1] = target: T1, rat 2B1 (Rattus norvegicus, UniProt P00176, E2A/G22K/H23K/K25S/N29K/P24T/R27K); format: binding
T1 sequence (P00176 with tags, fused parts or gaps limits assumed): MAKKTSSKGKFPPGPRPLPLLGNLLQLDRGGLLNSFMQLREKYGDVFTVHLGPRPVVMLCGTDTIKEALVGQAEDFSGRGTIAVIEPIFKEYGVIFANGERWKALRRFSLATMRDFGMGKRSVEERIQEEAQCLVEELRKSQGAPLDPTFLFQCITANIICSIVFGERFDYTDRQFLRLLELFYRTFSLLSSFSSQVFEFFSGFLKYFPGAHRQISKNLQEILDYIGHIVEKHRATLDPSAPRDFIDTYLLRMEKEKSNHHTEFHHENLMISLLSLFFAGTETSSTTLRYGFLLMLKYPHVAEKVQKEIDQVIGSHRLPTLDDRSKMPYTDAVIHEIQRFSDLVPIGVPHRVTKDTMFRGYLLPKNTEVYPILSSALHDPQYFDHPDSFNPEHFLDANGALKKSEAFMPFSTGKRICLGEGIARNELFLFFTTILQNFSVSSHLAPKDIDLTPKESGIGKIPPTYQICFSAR

2B35v1 [2] = target: T2, 2B35v1 (Neotoma lepida, UniProt J7EVA5); settings: read-out: (+)-α-pinene spectral binding KS; enzyme 2B35v1; 25 °C
T2 sequence (J7EVA5 22-491): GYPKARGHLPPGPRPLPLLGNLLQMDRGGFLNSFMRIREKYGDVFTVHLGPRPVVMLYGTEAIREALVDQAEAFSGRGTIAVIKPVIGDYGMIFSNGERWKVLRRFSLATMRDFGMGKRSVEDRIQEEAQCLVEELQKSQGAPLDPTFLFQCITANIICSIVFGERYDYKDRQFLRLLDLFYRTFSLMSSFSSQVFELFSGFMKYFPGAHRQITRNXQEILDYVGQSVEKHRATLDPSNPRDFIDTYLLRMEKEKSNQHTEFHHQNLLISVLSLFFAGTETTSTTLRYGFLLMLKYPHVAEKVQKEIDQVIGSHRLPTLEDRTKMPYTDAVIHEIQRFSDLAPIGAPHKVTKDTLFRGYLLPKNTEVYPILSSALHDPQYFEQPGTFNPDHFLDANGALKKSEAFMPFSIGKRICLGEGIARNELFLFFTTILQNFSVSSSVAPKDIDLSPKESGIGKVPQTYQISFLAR

2B36v1 [3] = target: T3, 2B36v1 (Neotoma lepida, UniProt J7EWE5); settings: read-out: (+)-α-pinene spectral binding KS; enzyme 2B36v1; 25 °C
2B37v1 [4] = target: T4, 2B37v1 (Neotoma lepida, UniProt J7EWE1); settings: read-out: (+)-α-pinene spectral binding KS; enzyme 2B37v1; 25 °C
2B37v2 [5] = target: T5, 2B37v2 (Neotoma lepida, UniProt J9JD75); settings: read-out: (+)-α-pinene spectral binding KS; enzyme 2B37v2; 25 °C
[6] = ref Sridhar et al., 2012; cited from earlier work
[7] = test system: CCOc1ccc2c(C(F)(F)F)cc(=O)oc2c1; assay: 7-EFC O-deethylation, reconstituted system; format: biochemical, rat; settings: other: enzyme 2B1; 37.0 °C
2B35v1 [8] = target: T2, 2B35v1; assay: 7-EFC O-deethylation, reconstituted system; format: biochemical; settings: substrate 7-EFC; enzyme 2B35v1
Summary of the method: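 Enzyme with C-terminal His4 tag, expressed in TOPP3 cells and purified on Ni-NTA then CM-Sepharose. Reconstituted with rat NADPH-P450 reductase and rat cytochrome b5 (P450:reductase:b5 1:4:2). 7-EFC 0–150 μM in 50 mM HEPES pH 7.4, 15 mM MgCl2. Started with 1 mM NADPH, 10 min at 37 °C, quenched with ice-cold acetonitrile, diluted into 0.1 M Tris pH 9.0. 7-HFC read at ex 410/em 510 nm, calibrated daily with 0–2 μM HFC. Michaelis-Menten fit.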

2B36v1 [9] = target: T3, 2B36v1; assay: 7-EFC O-deethylation, reconstituted system; format: biochemical; settings: enzyme 2B36v1
2B37v1 [10] = target: T4, 2B37v1; assay: 7-EFC O-deethylation, reconstituted system; format: biochemical
2B37v2 [11] = target: T5, 2B37v2; assay: 7-EFC O-deethylation, reconstituted system; format: biochemical
2B37v1 K262R [12] = target: T6, 2B37v1 K262R (Neotoma lepida, UniProt J7EWE1, K262R, form not given); assay: 7-EFC O-deethylation, reconstituted system; format: biochemical
2B37v2 R262K [13] = target: T7, 2B37v2 R262K (Neotoma lepida, UniProt J9JD75, R262K, form not given); assay: 7-EFC O-deethylation, reconstituted system; format: biochemical
2B37v2 V114I [14] = target: T8, 2B37v2 V114I (Neotoma lepida, UniProt J9JD75, V114I, form not given); assay: 7-EFC O-deethylation, reconstituted system; format: biochemical; settings: enzyme 2B37v2 V114I
2B37v2 V480L [15] = target: T9, 2B37v2 V480L (Neotoma lepida, UniProt J9JD75, V480L, form not given); assay: 7-EFC O-deethylation, reconstituted system; format: biochemical; settings: enzyme 2B37v2 V480L
2B37v2 V114I/V480L = 2B37v2 V114I/V480L (Neotoma lepida, UniProt J9JD75, V114I/V480L, form not given); assay: 7-EFC O-deethylation, reconstituted system; format: biochemical; settings: enzyme 2B37v2 V114I/V480L
rat 2B1 [16] = target: rat 2B1 (Rattus norvegicus, UniProt P00176, E2A/G22K/H23K/K25S/N29K/P24T/R27K); assay: 7-BR O-debenzylation, reconstituted system; format: biochemical; settings: enzyme 2B1
2B35v1 [17] = target: T2, 2B35v1; assay: 7-BR O-debenzylation, reconstituted system; format: biochemical; settings: substrate 7-BR; enzyme 2B35v1
Summary of the method: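 Same His4-tagged enzyme and purification, and same reconstituted system (P450:rat reductase:rat b5 1:4:2). 7-BR 0–10 μM in 50 mM HEPES pH 7.4, 15 mM MgCl2. NADPH 1 mM final started the reaction, 10 min at 37 °C, then methanol quench. Resorufin read at ex 550/em 580 nm, calibrated daily with 0–2 μM resorufin. Steady-state parameters from Michaelis-Menten regression.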

2B36v1 [18] = target: T3, 2B36v1; assay: 7-BR O-debenzylation, reconstituted system; format: biochemical
2B37v1 [19] = target: T4, 2B37v1; assay: 7-BR O-debenzylation, reconstituted system; format: biochemical; settings: enzyme 2B37v1
2B37v2 [20] = target: T5, 2B37v2; assay: 7-BR O-debenzylation, reconstituted system; format: biochemical; settings: enzyme 2B37v2
2B37v1 K262R [21] = target: T6, 2B37v1 K262R; assay: 7-BR O-debenzylation, reconstituted system; format: biochemical; settings: enzyme 2B37v1 K262R
2B37v2 R262K [22] = target: T7, 2B37v2 R262K; assay: 7-BR O-debenzylation, reconstituted system; format: biochemical; settings: enzyme 2B37v2 R262K
2B37v2 V114I [23] = target: T8, 2B37v2 V114I; assay: 7-BR O-debenzylation, reconstituted system; format: biochemical; settings: enzyme 2B37v2 V114I
2B37v2 V480L [24] = target: T9, 2B37v2 V480L; assay: 7-BR O-debenzylation, reconstituted system; format: biochemical; settings: enzyme 2B37v2 V480L
[25] = Solubility limit in aqueous solutions; format: physicochemical
[26] = read-out: 7-EFC O-deethylation KM
[27] = read-out: 7-BR O-debenzylation KM

Compound: Clc1ccccc1CN1CCc2sccc2C1 [ticlopidine]
- KS (human 2B6): low micromolar
- maximal increase in HSP450 content upon binding (human 2B6): 2.3%

Compound: (+)-α-pinene
- (+)-α-pinene spectral binding %HSP450 Max Δ (rat 2B1 [1]; maximum change in high-spin P450 content, enzyme 2B1): 48.7 ± 1.3%
- difference spectra type induced (rat 2B1 [1]; peak ~388 nm, trough ~420 nm, represented with 2B1, seen with each enzyme): Type I
- Kd (rat 2B1 [1]; read-out: (+)-α-pinene spectral binding KS, enzyme 2B1, 25 °C): 870 ± 80 nM
- Kd (2B35v1 [2]): 1270 ± 490 nM
- Kd (2B36v1 [3]): 580 ± 40 nM
- Kd (2B37v1 [4]): 9330 ± 760 nM
- Kd (2B37v2 [5]): 910 ± 70 nM
- log P [6]: 4.44

Compound: COC(=O)[C@H](c1ccccc1Cl)N1CCc2sccc2C1 [clopidogrel]
- KS (human 2B6): low micromolar
- maximal increase in HSP450 content upon binding (human 2B6): 2.6%

Compound: CN[C@H]1CC[C@@H](c2ccc(Cl)c(Cl)c2)c2ccccc21 [sertraline]
- maximal increase in HSP450 content upon binding (human 2B6): 0.8%

Compound: rat 2B1 (Rattus norvegicus; E2A/G22K/H23K/K25S/N29K/P24T/R27K)
- Km [7]: 32.4 ± 4.9 µM
- kcat [7]: 0.115 ± 0.02 s⁻¹
- kcat/Km [7]: 3500 M⁻¹ s⁻¹

Compound: CCOc1ccc2c(C(F)(F)F)cc(=O)oc2c1 [7-EFC, 7-ethoxy-4-(trifluoromethyl)coumarin]
- O-dealkylation products (2B35v1 [8]): not detected
- 7-EFC O-deethylation kcat (2B36v1 [9]): 3.3 ± 1.0 min^−^1
- Km (2B36v1 [9]; [26]): 18.3 ± 7 µM
- 7-EFC KM lower than 2B1 (2B37v1 [10]; 2B37v1 vs 2B1): ~ 25%
- 7-EFC catalytic efficiency higher than for 2B1 (2B37v1 [10]; 2B37v1 vs 2B1): ~ 1.8 fold
- 7-EFC kcat higher than that for 2B1 (2B37v1 [10]; 2B37v1 vs 2B1): ~ 1.4 fold
- kcat for 7-EFC-O-deethylation greater than that of 2B1 (2B37v1 [10]; 2B37v1 vs 2B1): ~ 50%
- 7-EFC O-deethylation kcat (2B37v1 [10]; enzyme 2B37v1): 10.0 ± 0.3 min^−^1
- Km (2B37v1 [10]; read-out: 7-EFC O-deethylation KM, enzyme 2B37v1): 23.5 ± 2 µM
- kcat for 7-EFC-O-deethylation greater than that of 2B1 (2B37v2 [11]; 2B37v2 vs 2B1): 2 fold
- 7-EFC O-deethylation kcat (2B37v2 [11]; enzyme 2B37v2): 14.5 ± 8.3 min^−^1
- Km (2B37v2 [11]; read-out: 7-EFC O-deethylation KM, enzyme 2B37v2): 20 ± 4.2 µM
- decrease in 7-EFC kcat (2B37v1 K262R [12]; 2B37v1 K262R vs 2B37v1): ~ 45%
- reduction of 7-EFC catalytic efficiency (2B37v1 K262R [12]; 2B37v1 K262R vs 2B37v1): ~ 35%
- 7-EFC O-deethylation kcat (2B37v1 K262R [12]; enzyme 2B37v1 K262R): 5.4 ± 0.2 min^−^1
- Km (2B37v1 K262R [12]; read-out: 7-EFC O-deethylation KM, enzyme 2B37v1 K262R): 19 ± 2.3 µM
- decrease in 7-EFC catalytic efficiency (2B37v2 R262K [13]; 2B37v2 R262K vs 2B37v2): 85%
- 7-EFC O-deethylation kcat (2B37v2 R262K [13]; enzyme 2B37v2 R262K): 2.0 ± 0.1 min^−^1
- Km (2B37v2 R262K [13]; read-out: 7-EFC O-deethylation KM, enzyme 2B37v2 R262K): 20.3 ± 2.8 µM
- 7-EFC O-deethylation kcat (2B37v2 V114I [14]): 6.3 ± 1.9 min^−^1
- Km (2B37v2 V114I [14]; [26]): 120 ± 2 µM
- 7-EFC O-deethylation kcat (2B37v2 V480L [15]): 22.3 ± 2.0 min^−^1
- Km (2B37v2 V480L [15]; [26]): 23.9 ± 3.6 µM
- 7-EFC O-deethylation kcat (2B37v2 V114I/V480L): 20.8 ± 2.8 min^−^1
- Km (2B37v2 V114I/V480L; [26]): 32.5 ± 4.4 µM

Compound: O=c1ccc2nc3ccc(OCc4ccccc4)cc3oc-2c1 [7-BR, 7-benzyloxyresorufin]
- 7-BR O-debenzylation kcat (rat 2B1 [16]): ~ 4.5 min^−^1
- O-dealkylation products (2B35v1 [17]): not detected
- efficiency for 7-BR O-debenzylation relative to 2B1 (2B36v1 [18]; 2B36v1 as fraction of 2B1): 1/40
- 7-BR O-debenzylation kcat (2B36v1 [18]; enzyme 2B36v1): 0.10 ± 0.03 min^−^1
- Km (2B36v1 [18]; read-out: 7-BR O-debenzylation KM, enzyme 2B36v1): 1.7 ± 0.3 µM
- 7-BR O-debenzylation kcat (2B37v1 [19]): 0.16 ± 0.04 min^−^1
- Km (2B37v1 [19]; [27]): 7.2 ± 0.6 µM
- 7-BR O-debenzylation kcat (2B37v2 [20]): 0.25 ± 0.06 min^−^1
- Km (2B37v2 [20]; [27]): 9.5 ± 0.5 µM
- 7-BR O-debenzylation kcat (2B37v1 K262R [21]): 0.15 ± 0.07 min^−^1
- Km (2B37v1 K262R [21]; [27]): 8.1 ± 0.7 µM
- 7-BR O-debenzylation kcat (2B37v2 R262K [22]): 0.18 ± 0.05 min^−^1
- Km (2B37v2 R262K [22]; [27]): 9.2 ± 0.7 µM
- 7-BR O-debenzylation kcat (2B37v2 V114I [23]): 0.13 ± 0.01 min^−^1
- Km (2B37v2 V114I [23]; [27]): 5.7 ± 1 µM
- 7-BR O-debenzylation kcat (2B37v2 V480L [24]): 0.47 ± 0.08 min^−^1
- Km (2B37v2 V480L [24]; [27]): 4.5 ± 0.7 µM
- solubility [25]: ~10 µM (≈ 3.03 µg/mL)
